Data as given in ChEMBL document CHEMBL3784969, “Pharmacokinetics of flutamide in patients with renal insufficiency” (Br J Clin Pharmacol, 1999).

Key:
[1] = test system: Homo sapiens; test: AUClast in patient (3 patients) with renal insufficiency at 250 mg, po assessed as hydroxy flutamide administered as single dose by gas chromatography; type: ADME, organism-based; design: dose 250 mg, time 0 - last, route oral; conditions: in vivo
[2] = test system: Homo sapiens; test: Tmax in patient (6 patients) with renal insufficiency assessed as hydroxy flutamide at 250 mg, po administered as single dose 4 hrs prior to hemodialysis treatment measured at starting time of dialysis and post dialysis treatment by gas chromatography; type: ADME, organism-based; conditions: in vivo
Method in brief: (§1)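 Group V haemodialysis males (CLcr <5 ml min−1 1.73 m−2). Single oral 250 mg flutamide (two 125 mg capsules) right after HD; after 14-day washout, same dose 4 h before HD lasting 2–4 h. Venous samples to 48 h, arterial/venous during HD, dialysate in hourly blocks. GC with 63Ni electron-capture detection. CL(HD) = dialysate Ae(HD)/arterial AUC(HD); renal CL = Ae(0,48)/AUC(0,48 h).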

[3] = AUC (0 to 24 hrs) in patient (3 patients) with renal insufficiency at 250 mg, po administered as single dose by gas chromatography; type: ADME, organism-based; design: time < 24 hr, dose 250 mg, route oral; conditions: human, in vivo
[4] = test system: Homo sapiens; test: AUC (0 to infinity) in patient (4 patients) with renal insufficiency at 250 mg, po assessed as hydroxy flutamide administered as single dose by gas chromatography; type: ADME, organism-based; design: dose 250 mg, time infinity, route oral; conditions: in vivo
[5] = Renal clearance in patient (6 patients) with renal insufficiency at 250 mg, po administered as single dose by gas chromatography; type: ADME, organism-based, Kidney; conditions: human, in vivo
Method in brief: (§2)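 Males grouped by 24 h CLcr normalised to body surface area (>80, 50–80, 30–49, 5–29 ml min−1 1.73 m−2), fasted 10 h pre-dose and 4 h post-dose, given a single oral 250 mg flutamide dose. Plasma sampled 0–96 h; urine collected in blocks to 96 h. Flutamide and hydroxyflutamide measured by GC with electron-capture detection. Renal CL = Ae(0,96 h)/AUC(0,96 h); t1/2 = 0.693/λz.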

[6] = AUClast in patient (7 patients) with renal insufficiency at 250 mg, po administered as single dose by gas chromatography; type: ADME, organism-based; design: dose 250 mg, time 0 - last, route oral; conditions: human, in vivo
[7] = test system: Homo sapiens; test: Cmax in patient (7 patients) with renal insufficiency assessed as hydroxy flutamide at 250 mg, po administered as single dose by gas chromatography; type: ADME, organism-based; design: dose 250 mg, route oral; conditions: in vivo
[8] = test system: Homo sapiens; test: Terminal half life in patient (7 patients) with renal insufficiency assessed as hydroxy flutamide at 250 mg, po administered as single dose by gas chromatography; type: ADME, organism-based; conditions: in vivo; method in brief: as §2
[9] = AUClast in patient (6 patients) with renal insufficiency at 250 mg, po administered as single dose 4 hrs prior to hemodialysis treatment measured at starting time of dialysis and post dialysis treatment by gas chromatography; type: ADME, organism-based; design: dose 250 mg, route oral, time 0 - last; conditions: human, in vivo
[10] = Cmax in patient (4 patients) with renal insufficiency at 250 mg, po administered as single dose by gas chromatography; type: ADME, organism-based; design: dose 250 mg, route oral; conditions: human, in vivo
[11] = test system: Homo sapiens; test: Terminal half life in patient (6 patients) with renal insufficiency assessed as hydroxy flutamide at 250 mg, po administered as single dose by gas chromatography; type: ADME, organism-based; conditions: in vivo; method in brief: as §2
[12] = test system: Homo sapiens; test: AUC (0 to 24 hrs) in patient (6 patients) with renal insufficiency assessed as hydroxy flutamide at 250 mg, po administered as single dose by gas chromatography; type: ADME, organism-based; design: time < 24 hr, dose 250 mg, route oral; conditions: in vivo
[13] = test system: Homo sapiens; test: AUC (0 to 24 hrs) in patient (6 patients) with renal insufficiency assessed as hydroxy flutamide at 250 mg, po administered as single dose 4 hrs prior to hemodialysis treatment measured at starting time of dialysis and post dialysis treatment by gas chromatography; type: ADME, organism-based; design: time < 24 hr, dose 250 mg, route oral; conditions: in vivo
[14] = AUClast in patient (4 patients) with renal insufficiency at 250 mg, po administered as single dose by gas chromatography; type: ADME, organism-based; design: dose 250 mg, time 0 - last, route oral; conditions: human, in vivo
[15] = test system: Homo sapiens; test: Renal clearance in patient (7 patients) with renal insufficiency assessed as hydroxy flutamide at 250 mg, po administered as single dose by gas chromatography; type: ADME, organism-based, Kidney; conditions: in vivo; method in brief: as §2
[16] = test system: Homo sapiens; test: Cmax in patient (4 patients) with renal insufficiency assessed as hydroxy flutamide at 250 mg, po administered as single dose by gas chromatography; type: ADME, organism-based; design: dose 250 mg, route oral; conditions: in vivo
[17] = AUC (0 to 24 hrs) in patient (6 patients) with renal insufficiency at 250 mg, po administered as single dose 4 hrs prior to hemodialysis treatment measured at starting time of dialysis and post dialysis treatment by gas chromatography; type: ADME, organism-based; design: time < 24 hr, dose 250 mg, route oral; conditions: human, in vivo
[18] = test system: Homo sapiens; test: AUC (0 to infinity) in patient (6 patients) with renal insufficiency assessed as hydroxy flutamide at 250 mg, po administered as single dose 4 hrs prior to hemodialysis treatment measured at starting time of dialysis and post dialysis treatment by gas chromatography; type: ADME, organism-based; design: dose 250 mg, time infinity, route oral; conditions: in vivo
[19] = test system: Homo sapiens; test: AUC (0 to 24 hrs) in patient (7 patients) with renal insufficiency assessed as hydroxy flutamide at 250 mg, po administered as single dose by gas chromatography; type: ADME, organism-based; design: dose 250 mg, time < 24 hr, route oral; conditions: in vivo
[20] = test system: Homo sapiens; test: Final time point in terminal phase in patient (7 patients) with renal insufficiency at 250 mg, po administered as single dose by gas chromatography; type: ADME, organism-based; conditions: in vivo; method in brief: as §2
[21] = test system: Homo sapiens; test: Toxicity in patient with renal insufficiency assessed as headache at 250 mg, po administered as single dose; type: organism-based; conditions: in vivo
Method in brief: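 26 male subjects in groups by 24 h creatinine clearance (normalized to body surface area): >80, 50–80, 30–49, 5–29, <5 ml min−1 1.73 m−2 on haemodialysis. Given as two 125 mg capsules after a 10 h fast, continued 4 h post-dose. Prescription drugs withheld for the same period. Subjects confined 12 h pre-dose to 48 h post-dose, with adverse events compared across renal-function groups.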

[22] = test system: Homo sapiens; test: Final time point in terminal phase in patient (4 patients) with renal insufficiency assessed as hydroxy flutamide at 250 mg, po administered as single dose by gas chromatography; type: ADME, organism-based; conditions: in vivo; method in brief: as §2
[23] = test system: Homo sapiens; test: Final time point in terminal phase in patient (6 patients) with renal insufficiency assessed as hydroxy flutamide at 250 mg, po administered as single dose 4 hrs prior to hemodialysis treatment measured at starting time of dialysis and post dialysis treatment by gas chromatography; type: ADME, organism-based; conditions: in vivo; method in brief: as §1
[24] = test system: Homo sapiens; test: Toxicity in patient with renal insufficiency assessed as level of lactic dehydrogenase at 250 mg, po administered as single dose (reference value: 85 to 220 IU/l); type: organism-based; conditions: in vivo
Method in brief: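 Male subjects were grouped by creatinine clearance: normal renal function, graded impairment, or chronic haemodialysis. Each received a single oral dose as two 125 mg capsules while fasted. Serum lactic dehydrogenase was measured pre-dose and at follow-up and read against the 85–220 IU l−1 normal range.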

[25] = Tmax in patient (6 patients) with renal insufficiency at 250 mg, po administered as single dose 4 hrs prior to hemodialysis treatment measured at starting time of dialysis and post dialysis treatment by gas chromatography; type: ADME, organism-based; conditions: human, in vivo; method in brief: as §1
[26] = Renal clearance in patient (7 patients) with renal insufficiency at 250 mg, po administered as single dose by gas chromatography; type: ADME, organism-based, Kidney; conditions: human, in vivo; method in brief: as §2
[27] = test system: Homo sapiens; test: Tmax in patient (4 patients) with renal insufficiency assessed as hydroxy flutamide at 250 mg, po administered as single dose by gas chromatography; type: ADME, organism-based; conditions: in vivo; method in brief: as §2
[28] = test system: Homo sapiens; test: Clearance in patient (6 patients) with renal insufficiency assessed as hydroxy flutamide at 250 mg, po administered as single dose 4 hrs prior to hemodialysis treatment measured during dialysis treatment by gas chromatography; type: ADME, organism-based; conditions: in vivo; method in brief: as §1
[29] = test system: Homo sapiens; test: Terminal half life in patient (6 patients) with renal insufficiency assessed as hydroxy flutamide at 250 mg, po administered as single dose 4 hrs prior to hemodialysis treatment measured at starting time of dialysis and post dialysis treatment by gas chromatography; type: ADME, organism-based; conditions: in vivo; method in brief: as §1

## CC(C)C(=O)Nc1ccc([N+](=O)[O-])c(C(F)(F)F)c1 [FLUTAMIDE]
[1]
  AUClast: 6843 ng·h/mL
[2]
  Tmax: 1 h
[3]
  AUC(0-t) at 24 h: 98 ng·h/mL
[4]
  AUC: 6499 ng·h/mL
[5]
  CL renal: 7.1 mL/min
[6]
  AUC(0-t): 32.5 ng·h/mL
[7]
  Cmax: 967 ng/mL
[8]
  beta t1/2: 7.1 h
[9]
  AUC(0-t) at 4 h: 179 ng·h/mL
[10]
  Cmax: 44 ng/mL
[11]
  beta t1/2: 7.3 h
[12]
  AUC: 5132 ng·h/mL
[13]
  AUC: 5434 ng·h/mL
[14]
  AUC(0-t): 79 ng·h/mL
[15]
  CL: 0.3 mL/min
[16]
  Cmax: 874 ng/mL
[17]
  AUC(0-t) at 24 h: 217 ng·h/mL
[18]
  AUC: 5963 ng·h/mL
[19]
  AUC: 4663 ng·h/mL
[20]
  Time: 3.6 h
[21]
  Activity: 12%
[22]
  Time: 56 h
[23]
  Time: 43 h
[24]
  Activity: 144 IU/L
[25]
  Tmax: 1 h
[26]
  CL renal: 22.8 mL/min
[27]
  Tmax: 3 h
[28]
  CL: 21 mL/min
[29]
  beta t1/2: 8 h
